Results on one compound are retold here after ChEMBL document CHEMBL4706641, “Novel Carboline Fungal Histone Deacetylase (HDAC) Inhibitors for Combinational Treatment of Azole-Resistant Candidiasis” (J Med Chem, 2021).

In brackets after ≈: the same amount, converted by molar mass. Activity calls are given as the source filed them. The calls are words filed in the database; no cut-off is given here. Where only a bound is given, the exact number is not on record here.

In general, MIC80 refers to the lowest concentration that inhibits either 80% of growth or 80% of the strains tested, depending on the study. In general, IC50 refers to the point on the concentration scale where inhibition reaches its midpoint.

Data set [1] concerns Nakaseomyces glabratus. Kind of data set: Synergistic antifungal activity against Candida glabrata assessed as potentiation of ITC antifungal activity by measuring ITC incubated for 48 hrs in presence of fluconazole by checkerboard microdilution assay. Type of data set: functional, organism-based. In general terms: Dilution methods test growth across graded concentrations, often in twofold steps.

The subject of another data set is Candida tropicalis. Put plainly: Synergistic antifungal activity against Candida tropicalis assessed as potentiation of ITC antifungal activity by measuring ITC incubated for 48 hrs in presence of fluconazole by checkerboard microdilution assay. Type of data set: functional, organism-based.
Data set [2] deals with Nakaseomyces glabratus. Put plainly: Synergistic antifungal activity against Candida glabrata assessed as potentiation of VRC antifungal activity by measuring VRC incubated for 48 hrs in presence of fluconazole by checkerboard microdilution assay. Type of data set: functional, organism-based.
The subject of data set [3] is Candida albicans. Kind of data set: Synergistic antifungal activity against Candida albicans 0304103 at 32 ug/ml incubated for 48 hrs in presence of 32 ug/ml fluconazole by microdilution assay. Type of data set: functional, organism-based. Conditions: dose 32.0 µg/ml.
The test system of data set [4] is Candida albicans. Put plainly: Synergistic antifungal activity against Candida albicans 0304103 assessed as potentiation of fluconazole antifungal activity incubated for 48 hrs in presence of fluconazole by checkerboard microdilution assay. Type of data set: functional, organism-based. In short, it runs like this: (§1)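 Checkerboard broth microdilution per CLSI M27-A3 (modified), clinical Candida isolates. Exponential cells in RPMI 1640 (MOPS-buffered) at 10³ cells/mL; fluconazole 0.25–64 μg/mL crossed with test compound 2–64 μg/mL (final). 48 h at 35 °C; OD630 read with background subtracted. MIC80 = 80% growth inhibition; FICI ≤0.5 synergy, >4 antagonism.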

For data set [5], the system named is Candida albicans. Put plainly: Antifungal activity against Candida albicans 0304103 at 32 ug/ml incubated for 48 hrs by microdilution assay. Type of data set: functional, organism-based. Conditions: dose 32.0 µg/ml.
For data set [6], the system named is Candida albicans. Put plainly: Antifungal activity against Candida albicans 9172 incubated for 48 hrs by microdilution assay. Type of data set: functional. In short, it runs like this: as §1
Data set [7] concerns Candida albicans. Kind of data set: Antifungal activity against Candida albicans 10061 incubated for 48 hrs by microdilution assay. Type of data set: functional. In short, it runs like this:
as §1

Data set [8] relates to Candida albicans. Kind of data set: Antifungal activity against Candida albicans 4108 incubated for 48 hrs by microdilution assay. Type of data set: functional. In short, it runs like this: as §1
Data set [9] has as its system Pichia kudriavzevii. Put plainly: Antifungal activity against Candida krusei 10153 incubated for 48 hrs by microdilution assay. Type of data set: functional. In short, it runs like this: as §1
For data set [10], the system named is Candida albicans. Put plainly: Synergistic antifungal activity against Candida albicans 9884 incubated for 48 hrs in presence of fluconazole by microdilution assay. Type of data set: functional. In short, it runs like this: as §1
In data set [11] the test system is Candida albicans. Put plainly: Synergistic antifungal activity against Candida albicans 4108 incubated for 48 hrs in presence of fluconazole by microdilution assay. Type of data set: functional. In outline:
as §1

Data set [12] has as its system Pichia kudriavzevii. Put plainly: Synergistic antifungal activity against Candida krusei 10153 assessed as fluconazole MIC incubated for 48 hrs in presence of fluconazole by microdilution assay (reference value: fluconazole alone MIC = […] ug/ml). Type of data set: functional.
Data set [13] relates to Candida albicans. Put plainly: Synergistic antifungal activity against Candida albicans 9884 assessed as potentiation of fluconazole antifungal activity by measuring FICI incubated for 48 hrs in presence of fluconazole by checkerboard microdilution assay. Type of data set: functional. In outline: (§2)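 Checkerboard broth microdilution per CLSI M27-A3 (modified), clinical Candida isolates. 48 h at 35 °C; OD630 read with background subtracted. MIC80 = 80% growth inhibition; FICI ≤0.5 synergy, >4 antagonism.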

The subject of data set [14] is Candida albicans. Kind of data set: Synergistic antifungal activity against Candida albicans 10061 assessed as potentiation of fluconazole antifungal activity by measuring FICI incubated for 48 hrs in presence of fluconazole by checkerboard microdilution assay. Type of data set: functional. In short, it runs like this:
as §2

Data set [15] concerns Candida albicans. Put plainly: Synergistic antifungal activity against Candida albicans 4108 assessed as potentiation of fluconazole antifungal activity by measuring FICI incubated for 48 hrs in presence of fluconazole by checkerboard microdilution assay. Type of data set: functional.
Data set [16] concerns Candida albicans. Kind of data set: Antifungal activity against Candida albicans 0304103 infected in ICR mouse model of candidiasis assessed as reduction in kidney fungal burden at 10 mg/kg, ip dosed 24 hrs post infection and co-treated with 1 mg/kg, ip fluconazole and measured after 5 days. Particulars: time 5.0 day. Type of data set: functional, organism-based.
Data set [17] in a line: Toxicity in human L02 cells. Type of data set: cell-based.
Data set [18] in a line: Toxicity in HUVEC in presence of fluconazole. Particulars: human, HUVEC cells. Type of data set: cell-based.
The subject of data set [19] is Candida albicans. Kind of data set: Down regulation of ERG11 mRNA expression in Candida albicans 0304103 at 32 ug/ml incubated for 24 hrs in presence of 32 ug/ml fluconazole by RT-PCR analysis. Conditions: dose 32.0 µg/ml. Type of data set: functional. In short, it runs like this: (§3)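 C. albicans 0304103 (initial 1 × 10⁶ cells/mL) treated with DMSO, fluconazole 32 μg/mL, compound 32 μg/mL, or both in YEPD medium, 35 °C for 24 h. Total RNA extracted, reverse transcribed, real-time PCR for 40 cycles; fold change by 2^−ΔΔCt with ACT1 as internal control.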

In data set [20] the test system is Candida albicans. Kind of data set: Down regulation of CDR1 mRNA expression in Candida albicans 0304103 at 32 ug/ml incubated for 24 hrs in presence of 32 ug/ml fluconazole by RT-PCR analysis. Type of data set: functional. Conditions: dose 32.0 µg/ml. In outline: as §3
Data set [21] deals with Candida albicans. Put plainly: Up-regulation of CDR2 mRNA expression in Candida albicans 0304103 at 32 ug/ml incubated for 24 hrs by RT-PCR analysis. Type of data set: functional. Particulars: dose 32.0 µg/ml. In short, it runs like this: as §3
Data set [22] deals with Candida albicans. Kind of data set: Up-regulation of MDR1 mRNA expression in Candida albicans 0304103 at 32 ug/ml incubated for 24 hrs by RT-PCR analysis. Type of data set: functional. Conditions: dose 32.0 µg/ml. In outline:
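Cells from a 1 × 10⁶ cells/mL starting suspension were split into DMSO control, FLC 32 μg/mL, test compound 32 μg/mL and combination (32 + 32 μg/mL) groups, then incubated 24 h at 35 °C in YEPD. Total RNA was extracted and reverse-transcribed. Real-time PCR ran 40 cycles (95 °C 5 s, 60 °C 34 s). Fold change was calculated by 2^−ΔΔCt against ACT1.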

In data set [23] the test system is Candida albicans. Put plainly: Inhibition of biofilm formation in Candida albicans 0304103 at 64 ug/ml incubated for 24 hrs in presence of fluconazole by XTT reduction assay. Conditions: dose 64.0 µg/ml. Type of data set: functional, organism-based. In outline:
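C. albicans 0304103 at 1.0 × 10⁶ CFU/mL in RPMI 1640 allowed to adhere 90 min at 37 °C, washed with PBS, then fresh medium with fluconazole 2–32 μg/mL and/or compound 0.12–64 μg/mL added; 24 h at 37 °C. Biofilm metabolic activity by XTT reduction, OD490. Three independent experiments.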

For `O=C(Cc1ccc(OCCCn2c3c(c4cccc(Cl)c42)CCNC3)cc1)NO`, the result in the data set on Nakaseomyces glabratus [1], in the data set with Candida tropicalis, in the data set with Nakaseomyces glabratus [2], in the data set on Candida albicans [3], in the data set with Candida albicans [16] and in the data set on Candida albicans [19] was Active. Further, the outcome with Candida albicans [20], in the data set on Candida albicans [21] and in the data set with Candida albicans [22] was Active. Also, the Activity result in the data set with Candida albicans [4] was “Dose-dependent effect”. Further, the outcome with Candida albicans [5] was inactive. Also, the MIC80 in the data set with Candida albicans [6] is > 64 µg/mL; against Candida albicans [7], > 64 µg/mL; with Candida albicans [8], 64 µg/mL (≈ 155 µM); in the data set with Pichia kudriavzevii [9], 64 µg/mL (≈ 155 µM); in the data set with Candida albicans [10], 2 µg/mL; with Candida albicans [11], 2 µg/mL. Moreover, the MIC80 in the data set on Pichia kudriavzevii [12] came to 8 µg/mL. Moreover, the “fractional inhibitory concentration index (FICI)” value stood at 0.039 with Candida albicans [13], 0.062 in the data set with Candida albicans [14] and 0.035 in the data set on Candida albicans [15]. Besides, the IC50 in data set [17] amounted to 11.5 µM; in data set [18], 12.2 µM. Also, the inhibition entry with Candida albicans [23] was “Active”.
